Source: ChEMBL document CHEMBL1122877, “New antihistaminic N-heterocyclic 4-piperidinamines. 1. Synthesis and antihistaminic activity of N-(4-piperidinyl)-1H-benzimidazol-2-amines” (1985)

Assays:
[1] = test system: Cavia porcellus; experiment: Protection against intravenous histamine lithality in Guinea pigs 24 hour after oral administration; assay type: functional; settings: for ED50: read-out: PD50
Method in brief: (§1)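 Male albino guinea pigs (280-360 g) given oral doses in 2-fold increments 3, 24 or 48 h before iv histamine dihydrochloride 1.25 mg/kg. Protection is survival at 1 h. PD50 by Finney from 4-6 animals per dose and time point, at least 3 doses from a geometric series 0.0025-5 mg/kg. Estimated PD50 uses at least 2 animals per dose.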

[2] = In vivo anti-histaminic protection from 48/80 induced lethality in rats 2 hour after oral administration.; assay type: functional; settings: Rattus norvegicus
Method in brief: (§2)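 Male inbred Wistar rats (240-260 g), fasted overnight, held at 21 ± 1 °C and 65 ± 5% RH. Dosed sc or orally, vehicle 0.9% NaCl. Endpoint is survival at 4 h. ED50 by Finney from 5 rats per dose, at least 3 doses from a geometric series 0.0025-40 mg/kg. Estimated ED50 uses at least 2 rats per dose.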

[3] = test system: Cavia porcellus; experiment: Protection against intravenous histamine lithality in Guinea pigs 3 hour after oral administration; assay type: functional; settings: for ED50: read-out: PD50; method in brief: as §1
[4] = In vivo anti-histaminic protection from 48/80 induced lethality in rats 2 hours after oral administration; assay type: functional; settings: Rattus norvegicus; method in brief: as §2
[5] = In vivo protection from compound 48/80 induced lethality test in rats 1 hour after subcutaneous administration.; assay type: functional; settings: Rattus norvegicus, sc; method in brief: as §2
[6] = test system: Cavia porcellus; experiment: Protection against intravenous histamine lithality in Guinea pigs 48 hour after oral administration; assay type: functional; settings: read-out: PD50; method in brief: as §1
[7] = In vivo anti-histaminic protection from 48/80 induced lethality in rats 1 hour after subcutaneous administration.; assay type: functional; settings: Rattus norvegicus, sc; method in brief: as §2
[8] = biological target: Histamine H1 receptor (Cavia porcellus) (UniProt P31389); experiment: In vitro inhibition of histamine(H1) induced contraction of guinea pig ileum.; assay type: functional, tissue-based
Histamine H1 receptor (Cavia porcellus), sequence (P31389 whole entry): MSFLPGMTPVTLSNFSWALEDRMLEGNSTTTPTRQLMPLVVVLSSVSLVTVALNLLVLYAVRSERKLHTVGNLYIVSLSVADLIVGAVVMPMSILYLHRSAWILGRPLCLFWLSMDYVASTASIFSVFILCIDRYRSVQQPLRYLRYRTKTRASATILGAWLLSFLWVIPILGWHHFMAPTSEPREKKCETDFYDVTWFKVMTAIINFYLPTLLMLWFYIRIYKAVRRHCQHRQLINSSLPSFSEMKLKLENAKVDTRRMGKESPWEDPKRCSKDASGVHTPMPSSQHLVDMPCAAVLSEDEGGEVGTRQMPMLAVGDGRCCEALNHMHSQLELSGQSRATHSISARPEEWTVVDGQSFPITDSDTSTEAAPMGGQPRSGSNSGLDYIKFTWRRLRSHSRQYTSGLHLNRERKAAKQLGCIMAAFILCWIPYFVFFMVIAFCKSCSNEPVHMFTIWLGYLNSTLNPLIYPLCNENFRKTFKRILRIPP
Method in brief: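 Isolated guinea pig ileum in a bath. Cumulative histamine curves every 5 min, logarithmically increasing doses (5.4 × 10^-8, 1.6 × 10^-7, 5.4 × 10^-7 M, ...) until maximal contraction. Repeated after 5 min antagonist contact, then washout and two further curves. Highest test dose normally 0.04 mg/L. A10 = antagonist concentration giving a 10-fold rightward shift of the histamine curve.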

For O=c1[nH]c2ccccc2n1CCCN1CCN(C(c2ccccc2)c2ccccc2)CC1 [OXATOMIDE], the “PD 50” value [1] was greater than 5 mg/kg, the ED50 [2] was 5.37 mg/kg and the “PD 50” value [3] was 0.18 mg/kg.
CN(C)CCC(c1ccc(Cl)cc1)c1ccccn1 (stereo not drawn) [CHLORPHENIRAMINE] gave an ED50 [4] of 37.4 mg/kg and an ED50 [5] of 0.77 mg/kg.
Fc1ccc(CN2CCC(Nc3nc4ccccc4n3Cc3ccccc3)CC2)cc1 gave an ED50 [5] of 2.5 mg/kg.
Compound CCCCn1c(NC2CCN(CCc3ccccc3)CC2)nc2ccccc21 has an ED50 [5] of 2.5 mg/kg.
For CCCCn1c(N(C)C2CCN(CCc3ccccc3)CC2)nc2ccccc21, the ED50 [5] was 2.5 mg/kg.
CCOc1ccc(CCN2CCC(Nc3nc4ccccc4n3Cc3ccccc3)CC2)cc1 showed an ED50 [4] of 0.63 mg/kg and an ED50 [5] of 1.25 mg/kg.
Work on Cc1ccc(Cn2c(N(C)C3CCN(CCc4ccccc4)CC3)nc3ccccc32)cc1 yielded an ED50 [5] of 2.5 mg/kg.
With c1ccc(CCN2CCC(Nc3nc4ccccc4n3CCc3ccccc3)CC2)cc1 the ED50 [5] was greater than 2.5 mg/kg.
For COc1cccc(CCN2CCC(Nc3nc4ccccc4n3Cc3ccccc3)CC2)c1, the ED50 [4] was 0.31 mg/kg and the ED50 [5] was 0.63 mg/kg.
In the case of CCCCN(c1nc2ccccc2[nH]1)C1CCN(CCc2ccccc2)CC1, the ED50 [5] is reported as 2.5 mg/kg.
Work on COc1cc(CCN2CCC(Nc3nc4ccccc4n3Cc3ccccc3)CC2)cc(OC)c1OC yielded an ED50 [4] of 1.25 mg/kg and an ED50 [5] of 0.63 mg/kg.
Work on Fc1ccc(Cn2c(NC3CCN(CCc4ccccc4)CC3)nc3ccccc32)cc1 yielded an ED50 [4] of 0.63 mg/kg, an ED50 [6] of 0.12 mg/kg and an ED50 [1] of 0.08 mg/kg. The ED50 [5] was 0.31 mg/kg and the ED50 [3] was 0.45 mg/kg.
With c1ccc(CCN2CCC(Nc3nc4ccccc4n3Cc3ccccn3)CC2)cc1 the ED50 [4] was 2.5 mg/kg, the ED50 [6] was greater than 0.16 mg/kg and the ED50 [1] was 0.12 mg/kg. For the same compound, the ED50 [5] was 0.16 mg/kg and the ED50 [3] was 0.12 mg/kg.
In the case of COc1ccc(CCN2CCC(Nc3nc4ccccc4n3Cc3ccccc3)CC2)cc1OC, the ED50 [4] is reported as greater than 2.5 mg/kg and the ED50 [5] is reported as 1.25 mg/kg.
For Oc1nc2ccccc2n1CCCN1CCC(Nc2nc3ccccc3n2Cc2ccccc2)CC1, the ED50 [4] was 2.5 mg/kg, the ED50 [6] was greater than 0.6 mg/kg and the ED50 [1] was 0.6 mg/kg. For the same compound, the ED50 [5] was 1.25 mg/kg and the ED50 [3] was 0.16 mg/kg.
Work on CCn1c(N(Cc2ccccc2)C2CCN(CCc3ccccc3)CC2)nc2ccccc21 yielded an ED50 [5] greater than 2.5 mg/kg.
CCn1c(NC2CCN(CCc3ccccc3)CC2)nc2ccccc21 gave an ED50 [5] of 2.5 mg/kg.
CCCCN1CCC(Nc2nc3ccccc3n2Cc2ccccc2)CC1 showed an ED50 [2] greater than 2.5 mg/kg and an ED50 [7] of 0.31 mg/kg.
With CN(C)CCOC(c1ccccc1)c1ccccc1 [DIPHENHYDRAMINE] the ED50 [4] was 37.4 mg/kg, the ED50 [5] was 4 mg/kg and the A10 [8] was 0.66 mg/L. The ED50 [3] was greater than 2.5 mg/kg.
For CN1CCC(Nc2nc3ccccc3n2C)CC1, the ED50 [5] was greater than 2.5 mg/kg.
For O=C(CCCN1CCC(Nc2nc3ccccc3n2Cc2ccccc2)CC1)c1ccc(F)cc1, the ED50 [5] was 2.5 mg/kg.
Oc1nc2ccccc2n1CCN1CCC(Nc2nc3ccccc3n2Cc2ccccc2)CC1 gave an ED50 [4] of 2.5 mg/kg, an ED50 [1] greater than 0.6 mg/kg and an ED50 [5] of 0.31 mg/kg. For the same compound, the ED50 [3] was 0.35 mg/kg.
For CC(c1ccccc1)N1CCC(Nc2nc3ccccc3n2Cc2ccccc2)CC1 (stereo not drawn), the ED50 [4] was greater than 2.5 mg/kg and the ED50 [5] was 1.25 mg/kg.
Clc1ccc(CCN2CCC(Nc3nc4ccccc4n3Cc3ccccc3)CC2)cc1 showed an ED50 [5] of 2.5 mg/kg.
For CCCCCn1c(NC2CCN(CCc3ccccc3)CC2)nc2ccccc21, the ED50 [5] was 2.5 mg/kg.
With c1ccc(Cn2c(NC3CCN(C4CCCCC4)CC3)nc3ccccc32)cc1 the ED50 [2] was greater than 2.5 mg/kg and the ED50 [7] was 0.63 mg/kg.
Compound c1ccc(CCN2CCC(Nc3nc4ccccc4n3Cc3ccccc3)CC2)cc1 has an ED50 [4] of 3.5 mg/kg, an ED50 [6] of 0.25 mg/kg and an ED50 [1] of 0.35 mg/kg. It also gave an ED50 [3] of 0.25 mg/kg.
For Cc1ccc(Cn2c(NC3CCN(CCc4ccccc4)CC3)nc3ccccc32)cc1, the ED50 [4] was 2.5 mg/kg and the ED50 [5] was 1.25 mg/kg.
For c1ccc(CCCN2CCC(Nc3nc4ccccc4n3Cc3ccccc3)CC2)cc1, the ED50 [6] was greater than 0.6 mg/kg, the ED50 [1] was 0.35 mg/kg and the ED50 [5] was 2.5 mg/kg. It also gave an ED50 [3] of 0.35 mg/kg.
OC(COc1ccccc1)CN1CCC(Nc2nc3ccccc3n2Cc2ccccc2)CC1 (stereo not drawn) showed an ED50 [4] of 0.63 mg/kg, an ED50 [6] greater than 0.6 mg/kg and an ED50 [1] of 0.6 mg/kg. The ED50 [5] was 1.25 mg/kg and the ED50 [3] was 0.35 mg/kg.
In the case of CN(c1nc2ccccc2n1Cc1ccc(Br)cc1)C1CCN(CCc2ccccc2)CC1, the ED50 [5] is reported as 2.5 mg/kg.
In the case of CN1CCC(=C2c3ccccc3CCc3cccnc32)CC1 [AZATADINE], the ED50 [4] is reported as 0.48 mg/kg, the ED50 [6] is reported as greater than 2.5 mg/kg and the ED50 [1] is reported as 1.36 mg/kg. It also gave an ED50 [5] of 0.049 mg/kg and an ED50 [3] of 0.014 mg/kg.
Cc1cccc(CCN2CCC(Nc3nc4ccccc4n3Cc3ccccc3)CC2)c1 gave an ED50 [4] of 2.5 mg/kg and an ED50 [5] of 1.25 mg/kg.
CC(c1ccc(F)cc1)n1c(NC2CCN(CCc3ccccc3)CC2)nc2ccccc21 (stereo not drawn) showed an ED50 [4] greater than 2.5 mg/kg and an ED50 [5] of 1.25 mg/kg.
Fc1ccc(CCN2CCC(Nc3nc4ccccc4n3Cc3ccccc3)CC2)cc1 gave an ED50 [4] greater than 2.5 mg/kg and an ED50 [5] of 1.25 mg/kg.
For c1ccc(Cn2c(NC3CCN(CCc4cccs4)CC3)nc3ccccc32)cc1, the ED50 [5] was 0.63 mg/kg.
For N#CC1(c2ccccc2)CCC(N2CCC(Nc3nc4ccccc4n3Cc3ccccc3)CC2)CC1 (stereo not drawn), the ED50 [5] was 2.5 mg/kg.
For c1ccc(Cn2c(NC3CCN(CCCOc4ccccc4)CC3)nc3ccccc32)cc1, the ED50 [4] was 0.63 mg/kg and the ED50 [5] was 0.63 mg/kg.
For COc1ccccc1CCN1CCC(Nc2nc3ccccc3n2Cc2ccccc2)CC1, the ED50 [4] was 1.25 mg/kg and the ED50 [5] was 0.63 mg/kg.
Fc1ccccc1Cn1c(NC2CCN(CCc3ccccc3)CC2)nc2ccccc21 gave an ED50 [4] of 2.5 mg/kg and an ED50 [5] of 1.25 mg/kg.
CN(c1nc2ccccc2n1Cc1ccc(F)cc1)C1CCN(CCc2ccccc2)CC1 gave an ED50 [4] of 1.25 mg/kg and an ED50 [5] of 1.25 mg/kg.
With Clc1ccc(Cn2c(NC3CCN(CCc4ccccc4)CC3)nc3ccccc32)cc1 the ED50 [5] was 2.5 mg/kg.
Work on CC(c1ccccc1)n1c(NC2CCN(CCc3ccccc3)CC2)nc2ccccc21 (stereo not drawn) yielded an ED50 [5] of 2.5 mg/kg.
Compound CC(Cn1c(NC2CCN(CCc3ccccc3)CC2)nc2ccccc21)c1ccccc1 (stereo not drawn) has an ED50 [5] of 2.5 mg/kg.
In the case of C(=C\c1ccccc1)/CN1CCC(Nc2nc3ccccc3n2Cc2ccccc2)CC1, the ED50 [4] is reported as greater than 2.5 mg/kg and the ED50 [5] is reported as 1.25 mg/kg.
Brc1ccc(Cn2c(NC3CCN(CCc4ccccc4)CC3)nc3ccccc32)cc1 showed an ED50 [5] of 1.25 mg/kg.
With C=CCN1CCC(Nc2nc3ccccc3n2Cc2ccccc2)CC1 the ED50 [4] was 0.63 mg/kg and the ED50 [5] was 0.63 mg/kg.
With c1ccc(Cn2c(NC3CCN(CC4COc5ccccc5O4)CC3)nc3ccccc32)cc1 (stereo not drawn) the ED50 [5] was 2.5 mg/kg.
CN1CCC(Nc2nc3ccccc3n2Cc2ccccc2)CC1 gave an ED50 [2] greater than 2.5 mg/kg and an ED50 [7] of 0.31 mg/kg.
With CCn1nnn(CCN2CCC(Nc3nc4ccccc4n3Cc3ccccc3)CC2)c1=O the ED50 [4] was greater than 2.5 mg/kg and the ED50 [5] was 0.31 mg/kg.
For CCn1c(N(C)C2CCN(CCc3ccccc3)CC2)nc2ccccc21, the ED50 [4] was greater than 2.5 mg/kg and the ED50 [5] was 0.63 mg/kg.
With CN(c1nc2ccccc2n1Cc1ccccc1)C1CCN(CCc2ccccc2)CC1 the ED50 [5] was 2.5 mg/kg.
In the case of FC(F)(F)c1cccc(CCN2CCC(Nc3nc4ccccc4n3Cc3ccccc3)CC2)c1, the ED50 [5] is reported as 2.5 mg/kg.
COc1ccc(CCN2CCC(Nc3nc4ccccc4n3Cc3ccccc3)CC2)cc1 gave an ED50 [4] of 0.63 mg/kg, an ED50 [6] of 0.16 mg/kg and an ED50 [1] of 0.08 mg/kg. The ED50 [5] was 1.25 mg/kg and the ED50 [3] was 0.25 mg/kg.
